Measurements: ChEMBL document CHEMBL2086386, “Potent and orally efficacious benzothiazole amides as TRPV1 antagonists” (Bioorg Med Chem Lett, 2012)
In brackets after ≈: the same amount, converted by molar mass. Activity calls are given as the source filed them.

Target: Transient receptor potential cation channel subfamily V member 1 (Rattus norvegicus) (UniProt O35433)
Assay: Binding affinity to rat TRPV1 at 1 uM
Conditions: not given

Sequence of Transient receptor potential cation channel subfamily V member 1 (Rattus norvegicus) (O35433 whole entry): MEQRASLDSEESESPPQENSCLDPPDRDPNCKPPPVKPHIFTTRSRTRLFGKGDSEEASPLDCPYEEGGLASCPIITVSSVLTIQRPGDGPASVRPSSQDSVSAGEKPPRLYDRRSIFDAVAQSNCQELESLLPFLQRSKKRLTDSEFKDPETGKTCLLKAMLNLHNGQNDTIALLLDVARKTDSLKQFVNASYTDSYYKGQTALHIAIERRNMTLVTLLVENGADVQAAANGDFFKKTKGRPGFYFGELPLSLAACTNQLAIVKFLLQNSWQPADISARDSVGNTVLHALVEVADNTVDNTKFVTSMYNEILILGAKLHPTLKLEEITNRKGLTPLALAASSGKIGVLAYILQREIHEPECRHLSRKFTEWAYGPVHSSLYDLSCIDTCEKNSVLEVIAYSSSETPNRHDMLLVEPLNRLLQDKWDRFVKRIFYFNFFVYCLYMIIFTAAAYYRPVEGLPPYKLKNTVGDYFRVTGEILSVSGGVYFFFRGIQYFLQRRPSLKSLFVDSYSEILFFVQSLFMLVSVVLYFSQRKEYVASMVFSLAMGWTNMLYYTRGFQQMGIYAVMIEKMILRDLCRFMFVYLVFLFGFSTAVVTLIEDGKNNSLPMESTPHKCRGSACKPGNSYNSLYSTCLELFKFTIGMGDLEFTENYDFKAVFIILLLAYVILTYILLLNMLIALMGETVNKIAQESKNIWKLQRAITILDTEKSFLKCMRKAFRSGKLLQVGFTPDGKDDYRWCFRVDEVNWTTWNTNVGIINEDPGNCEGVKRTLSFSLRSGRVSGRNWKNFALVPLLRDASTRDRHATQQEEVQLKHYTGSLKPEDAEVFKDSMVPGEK

In the case of `Cc1cc(Br)ccc1C(=O)Nc1ccc2sc(CO)nc2c1`, the Activity is reported as “Active”.

System: not listed separately
Assay: Half life in iv dosed Sprague-Dawley rat
Type: ADME, organism-based
Conditions: in vivo

Compound `Cc1cc(Br)ccc1C(=O)Nc1ccc2sc(CO)nc2c1` has a half-life of 144 min.

System: not listed separately
Assay: Intrinsic clearance in human liver microsomes assessed per mg of protein
Type: ADME, Microsome
Conditions: read-out: CLH

Compared with `CC(C)Oc1ccc(C(=O)Nc2ccc3sc(CO)nc3c2)cc1`, `CC(C)(C)Oc1ccc(C(=O)Nc2ccc3sc(CO)nc3c2)cc1` is 1.6-fold higher in microsomal CLint: 12 µL/min/mg for the first, 19 µL/min/mg for the second.

First: CC(C)(C)c1ccc(C(=O)Nc2ccc3sc(CO)nc3c2)cc1
Second: O=C(Nc1ccc2sc(CO)nc2c1)c1ccc(Cl)cc1
The microsomal CLint of the first is 4.1-fold higher: 57 µL/min/mg for the first, 14 µL/min/mg for the second.

`O=C(Nc1ccc2sc(CO)nc2c1)c1ccc(C(F)(F)F)nc1` and `Cn1nc(C(F)(F)F)cc1C(=O)Nc1ccc2sc(CO)nc2c1` are within 1.5-fold of each other in microsomal CLint: 13 µL/min/mg for the first, 9 µL/min/mg for the second.

Going from `O=C(Nc1ccc2sc(CO)nc2c1)c1ccc(CN2CCOCC2)cc1` to `CCOCc1ccc(C(=O)Nc2ccc3sc(CO)nc3c2)cc1`, the microsomal CLint rises from 13 µL/min/mg to 24 µL/min/mg (1.8-fold).

Target: Transient receptor potential cation channel subfamily V member 1 (Homo sapiens, UniProt Q8NER1)
Assay: Antagonist activity at human recombinant TRPV1 receptor assessed as inhibition of capsaicin-induced calcium uptake by FLIPR assay
Type: functional
Conditions: not given
Method in brief: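 Whole-cell fluorescence imaging assay (FLIPR II) of the rise in intracellular Ca2+ on capsaicin addition. Inhibition by the test compound is quantified.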

Sequence of Transient receptor potential cation channel subfamily V member 1 (Q8NER1 whole entry): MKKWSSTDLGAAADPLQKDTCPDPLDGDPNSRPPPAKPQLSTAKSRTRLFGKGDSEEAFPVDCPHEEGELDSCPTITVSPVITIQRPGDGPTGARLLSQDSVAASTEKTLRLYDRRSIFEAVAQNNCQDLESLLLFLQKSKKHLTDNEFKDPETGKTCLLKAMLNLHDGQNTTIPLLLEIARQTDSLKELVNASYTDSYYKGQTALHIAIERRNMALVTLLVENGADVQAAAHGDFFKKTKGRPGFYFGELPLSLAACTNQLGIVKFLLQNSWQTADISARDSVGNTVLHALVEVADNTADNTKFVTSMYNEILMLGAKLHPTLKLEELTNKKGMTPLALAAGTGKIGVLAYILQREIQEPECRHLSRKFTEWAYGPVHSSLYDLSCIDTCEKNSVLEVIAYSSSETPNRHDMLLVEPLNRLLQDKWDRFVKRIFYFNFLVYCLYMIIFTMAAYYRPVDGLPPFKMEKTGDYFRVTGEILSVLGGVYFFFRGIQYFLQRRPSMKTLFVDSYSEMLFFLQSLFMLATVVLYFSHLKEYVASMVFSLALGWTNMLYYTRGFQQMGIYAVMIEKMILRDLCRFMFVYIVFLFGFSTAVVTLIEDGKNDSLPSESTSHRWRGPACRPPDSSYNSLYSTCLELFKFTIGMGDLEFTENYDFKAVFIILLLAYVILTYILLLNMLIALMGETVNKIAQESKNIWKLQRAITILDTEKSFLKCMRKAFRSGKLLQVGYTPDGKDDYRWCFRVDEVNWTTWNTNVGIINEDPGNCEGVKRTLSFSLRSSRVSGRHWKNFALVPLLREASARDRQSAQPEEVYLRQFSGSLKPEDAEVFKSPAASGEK

Going from `O=C(Nc1ccc2sc(CO)nc2c1)c1ccc(C(F)(F)F)cc1` to `CC(C)(C)c1ccc(C(=O)Nc2ccc3sc(CO)nc3c2)cc1`, the IC50 falls from 11.9 nM to 3.7 nM (3.2-fold).

First: CC(C)Oc1ccc(C(=O)Nc2ccc3sc(CO)nc3c2)cc1
Second: CC(C)(C)Oc1ccc(C(=O)Nc2ccc3sc(CO)nc3c2)cc1
The IC50 of the first is 3.4-fold higher: 33.4 nM for the first, 9.8 nM for the second.

First: CC(C)(C)c1ccc(C(=O)Nc2ccc3sc(CN)nc3c2)cc1
Second: Cc1nc2cc(NC(=O)c3ccc(C(C)(C)C)cc3)ccc2s1
The IC50 of the first is 37-fold higher: 987 nM for the first, 27 nM for the second.

First: O=C(Nc1ccc2sc(CO)nc2c1)c1ccc(CN2CCOCC2)cc1
Second: O=C(Nc1ccc2sc(CO)nc2c1)c1ccc(Cl)cc1
The IC50 of the first is higher: greater than 10000 nM for the first, 68.2 nM for the second.

First: O=S(=O)(Nc1ccc(C(F)(F)F)cc1)c1ccc2sc(CO)nc2c1
Second: O=S(=O)(Nc1ccc2sc(CO)nc2c1)c1ccc(Br)cc1
The IC50 of the first is lower: 5570 nM for the first, greater than 10000 nM for the second.

First: CC(=O)NCc1nc2cc(NC(=O)c3ccc(C(C)(C)C)cc3)ccc2s1
Second: CC(C)(C)c1ccc(C(=O)Nc2ccc3sc(CNS(C)(=O)=O)nc3c2)cc1
The IC50 of the first is 3.4-fold higher: 2410 nM for the first, 708 nM for the second.

First: Cc1cc(Cl)ccc1C(=O)Nc1ccc2sc(CO)nc2c1
Second: Cc1cc(Br)ccc1C(=O)Nc1ccc2sc(CO)nc2c1
The IC50 of the first is 1.6-fold higher: 85.9 nM for the first, 52.3 nM for the second. The second is the more potent here.

First: O=C(Nc1ccc2sc(CO)nc2c1)C1CCC(C(F)(F)F)CC1 (stereo not drawn)
Second: Cn1nc(C(F)(F)F)cc1C(=O)Nc1ccc2sc(CO)nc2c1
The IC50 of the first is higher: greater than 10000 nM for the first, 157 nM for the second. The second is the more potent here.

First: CC(C)(C)c1ccc(CNc2ccc3sc(CO)nc3c2)cc1
Second: CC(C)(C)c1ccc(NC(=O)c2ccc3sc(CO)nc3c2)cc1
The IC50 of the first is lower: 833 nM for the first, greater than 10000 nM for the second.

Compared with `CC(O)c1nc2cc(NC(=O)c3ccc(C(C)(C)C)cc3)ccc2s1` (racemic), `CC(C)(C)OCc1ccc(C(=O)Nc2ccc3sc(CO)nc3c2)cc1` is 4.3-fold lower in IC50: 223 nM for the first, 52.2 nM for the second.

Going from `C#Cc1ccc(C(=O)Nc2ccc3sc(CO)nc3c2)cc1` to `O=C(Nc1ccc2sc(CO)nc2c1)c1ccc(Br)cc1`, the IC50 falls from 175 nM to 26.5 nM (6.6-fold).

First: CCN(CC)Cc1ccc(C(=O)Nc2ccc3sc(CO)nc3c2)cc1
Second: CCOCc1ccc(C(=O)Nc2ccc3sc(CO)nc3c2)cc1
The IC50 of the first is higher: greater than 10000 nM for the first, 489 nM for the second. The second is the more potent here.

Going from `CC(C)(C)Oc1cccc(C(=O)Nc2ccc3sc(CO)nc3c2)c1` to `O=C(Nc1ccc2sc(CO)nc2c1)c1ccc(OCC(F)(F)F)nc1`, the IC50 falls from 1070 nM to 41 nM (26-fold).

In the case of `Cc1ccc(CCNC(=O)c2ccc3sc(CO)nc3c2)cc1`, the IC50 is reported as 1610 nM.

System: not listed separately
Assay: Clearance in rat hepatocytes assessed as per 10^6 cells
Type: ADME, cell-based, Hepatocyte
Conditions: read-out: CLH

First: CC(C)Oc1ccc(C(=O)Nc2ccc3sc(CO)nc3c2)cc1
Second: Cc1cc(OC(C)C)ccc1C(=O)Nc1ccc2sc(CO)nc2c1
The hepatocyte CLint of the first is 4.8-fold higher: 57 µL/min/1e6 cells for the first, 12 µL/min/1e6 cells for the second.

`Cc1cc(Cl)ccc1C(=O)Nc1ccc2sc(CO)nc2c1` and `Cc1cc(Br)ccc1C(=O)Nc1ccc2sc(CO)nc2c1` are within 1.5-fold of each other in hepatocyte CLint: 17 µL/min/1e6 cells for the first, 24 µL/min/1e6 cells for the second.

`O=C(Nc1ccc2sc(CO)nc2c1)c1ccc(Br)cc1` and `O=C(Nc1ccc2sc(CO)nc2c1)c1ccc(Cl)cc1` are within 1.5-fold of each other in hepatocyte CLint: 54 µL/min/1e6 cells for the first, 66 µL/min/1e6 cells for the second.

System: not listed separately
Assay: Oral bioavailability in Sprague-Dawley rat
Type: ADME, organism-based
Conditions: in vivo

Work on `Cc1cc(Br)ccc1C(=O)Nc1ccc2sc(CO)nc2c1` yielded a bioavailability of 53%.

System: Rattus norvegicus
Assay: Analgesic activity against carrageenan-induced thermal hyperalgesia in Sprague-Dawley rat assessed as paw withdrawal latency at 100 umol/kg, po after 30 mins after 3 hrs
Type: functional
Conditions: not given
Method in brief: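 Male Sprague-Dawley rats (125-200 g), groups of 7. Under isoflurane, 100 µl of 1% carrageenan is injected subcutaneously into the plantar left hind paw, and testing is done 3 h later. After 30 min acclimation on a 30 °C glass surface, radiant heat is focused on the affected paw. Withdrawal latency is the mean of two trials about 5 min apart, with a 20 s cut-off. Naïve rats serve as controls. Single oral dose.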

`Cc1ccc(-c2cc(C(F)(F)F)nn2-c2ccc(S(N)(=O)=O)cc2)cc1` [CELECOXIB] and `Cc1cc(Br)ccc1C(=O)Nc1ccc2sc(CO)nc2c1` are the same in Activity: 35% for the first, 35% for the second.

System: not listed separately
Assay: Aqueous solubility of the compound in sodium phosphate buffer at pH 7.4
Type: physicochemical
Conditions: not given
Method in brief: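 Solubility measured in 0.1 M sodium phosphate buffer.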

Going from `CC(C)Oc1ccc(C(=O)Nc2ccc3sc(CO)nc3c2)cc1` to `CC(C)(C)Oc1ccc(C(=O)Nc2ccc3sc(CO)nc3c2)cc1`, the solubility rises from 38 µM (≈ 13 µg/mL) to 64 µM (≈ 22.8 µg/mL) (1.7-fold).

Going from `CC(C)(C)c1ccc(C(=O)Nc2ccc3sc(CO)nc3c2)cc1` to `Cc1nc2cc(NC(=O)c3ccc(C(C)(C)C)cc3)ccc2s1`, the solubility falls from 6 µM (≈ 2.04 µg/mL) to 2.2 µM (≈ 0.714 µg/mL) (2.7-fold).

Compared with `O=C(Nc1ccc2sc(CO)nc2c1)c1ccc(C(F)(F)F)nc1`, `O=C(Nc1ccc2sc(CO)nc2c1)c1ccc(OCC(F)(F)F)nc1` is 6.8-fold lower in solubility: 61 µM (≈ 21.6 µg/mL) for the first, 9 µM (≈ 3.45 µg/mL) for the second.

First: O=C(Nc1ccc2sc(CO)nc2c1)c1ccc(CN2CCOCC2)cc1
Second: O=C(Nc1ccc2sc(CO)nc2c1)c1ccc(Cl)cc1
The solubility of the first is 140-fold higher: 419 µM (≈ 161 µg/mL) for the first, 3 µM (≈ 0.956 µg/mL) for the second.

`Cc1cc(Cl)ccc1C(=O)Nc1ccc2sc(CO)nc2c1` and `Cc1cc(Br)ccc1C(=O)Nc1ccc2sc(CO)nc2c1` are within 1.5-fold of each other in solubility: 7 µM (≈ 2.33 µg/mL) for the first, 10 µM (≈ 3.77 µg/mL) for the second.

Going from `O=C(Nc1ccc2sc(CO)nc2c1)C1CCC(C(F)(F)F)CC1` (stereo not drawn) to `Cn1nc(C(F)(F)F)cc1C(=O)Nc1ccc2sc(CO)nc2c1`, the solubility falls from 77 µM (≈ 27.6 µg/mL) to 14 µM (≈ 4.99 µg/mL) (5.5-fold).

`O=C(Nc1ccc2sc(CO)nc2c1)c1ccc(N2CCCCC2)nc1` and `O=C(Nc1ccc2sc(CO)nc2c1)c1ccc(Br)cc1` are within 1.5-fold of each other in solubility: 4 µM (≈ 1.47 µg/mL) for the first, 5 µM (≈ 1.82 µg/mL) for the second.

`C#Cc1ccc(C(=O)Nc2ccc3sc(CO)nc3c2)cc1` and `CCOCc1ccc(C(=O)Nc2ccc3sc(CO)nc3c2)cc1` are within 1.5-fold of each other in solubility: 25 µM (≈ 7.71 µg/mL) for the first, 37 µM (≈ 12.7 µg/mL) for the second.

Going from `CCN(CC)Cc1ccc(C(=O)Nc2ccc3sc(CO)nc3c2)cc1` to `CC(C)(C)OCc1ccc(C(=O)Nc2ccc3sc(CO)nc3c2)cc1`, the solubility falls from 5160 µM (≈ 1910 µg/mL) to 11 µM (≈ 4.08 µg/mL) (470-fold).

First: CC(C)(C)Oc1cccc(C(=O)Nc2ccc3sc(CO)nc3c2)c1
Second: Cc1cc(OC(C)C)ccc1C(=O)Nc1ccc2sc(CO)nc2c1
The solubility of the first is 20-fold higher: 181 µM (≈ 64.5 µg/mL) for the first, 9 µM (≈ 3.21 µg/mL) for the second.

System: Rattus norvegicus
Assay: Toxicity in Sprague-Dawley rat assessed as effect on body temperature at 100 umol/kg, po
Type: organism-based
Conditions: in vivo

In the case of `Cc1cc(Br)ccc1C(=O)Nc1ccc2sc(CO)nc2c1`, the Activity is reported as “Non-toxic”.

System: Rattus norvegicus
Assay: Analgesic activity against capsaicin-induced thermal hyperalgesia in Sprague-Dawley rat assessed as paw withdrawal latency at 90 umol/kg, po after 30 mins
Type: functional
Conditions: not given
Method in brief: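 Male Sprague-Dawley rats (125-200 g), groups of 7, acclimatized at least 3 days and tested in the light phase. Capsaicin 10 μg/5 μL is injected intradermally into the plantar left hind paw of restrained rats. Heat hyperalgesia is read 30 min later as radiant-heat paw withdrawal latency on a 30 °C glass surface: two trials about 5 min apart, averaged, 20 s cut-off. Naïve rats serve as controls. Single oral dose.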

In the case of `Cc1cc(Br)ccc1C(=O)Nc1ccc2sc(CO)nc2c1`, the Activity is reported as 72%.
